Reference: ChEMBL document CHEMBL1921684, “Targeting zymogen activation to control the matriptase-prostasin proteolytic cascade” (J Med Chem, 2011)
The source made the active and inactive calls. The calls are words filed in the database; no cut-off is given here.

Assays:
[1] = molecular target: T1, Suppressor of tumorigenicity 14 protein (Homo sapiens) (UniProt Q9Y5Y6); test: Inhibition of acid-induced matriptase activation in human 184A1N4 cells assessed as enzyme-HAI-1 complex using mAb M24 at 5 uM after 30 mins by Western blotting; format: cell-based
T1 sequence (whole entry): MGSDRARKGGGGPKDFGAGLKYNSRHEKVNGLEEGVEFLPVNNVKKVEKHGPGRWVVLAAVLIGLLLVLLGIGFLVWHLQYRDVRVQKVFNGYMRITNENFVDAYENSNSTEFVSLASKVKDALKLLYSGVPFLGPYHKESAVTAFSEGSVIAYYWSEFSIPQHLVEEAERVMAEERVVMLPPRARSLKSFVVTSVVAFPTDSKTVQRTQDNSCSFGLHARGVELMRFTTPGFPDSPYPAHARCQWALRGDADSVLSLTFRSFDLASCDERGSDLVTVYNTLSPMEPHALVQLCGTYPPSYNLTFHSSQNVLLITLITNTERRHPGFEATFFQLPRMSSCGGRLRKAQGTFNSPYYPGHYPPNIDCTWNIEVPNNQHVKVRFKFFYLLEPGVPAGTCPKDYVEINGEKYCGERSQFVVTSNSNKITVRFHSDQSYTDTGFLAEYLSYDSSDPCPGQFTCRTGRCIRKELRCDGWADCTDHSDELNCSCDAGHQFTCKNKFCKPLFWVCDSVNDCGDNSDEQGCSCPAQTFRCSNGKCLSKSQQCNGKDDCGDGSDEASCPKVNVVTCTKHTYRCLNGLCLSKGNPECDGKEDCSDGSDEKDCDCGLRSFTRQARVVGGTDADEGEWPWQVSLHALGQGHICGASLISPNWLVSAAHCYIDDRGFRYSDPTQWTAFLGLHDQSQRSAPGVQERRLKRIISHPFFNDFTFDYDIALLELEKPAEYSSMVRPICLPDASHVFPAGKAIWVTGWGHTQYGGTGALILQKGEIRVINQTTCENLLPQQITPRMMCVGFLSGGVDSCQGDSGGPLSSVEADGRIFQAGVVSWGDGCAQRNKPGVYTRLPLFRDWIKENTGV
How it was run: (§1)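 Intact 184 A1N4 cells pre-treated with compound in 150 mM sodium phosphate pH 6.0 for 30 min at 4 °C, then held 20 min at room temperature to drive activation. PBS served as non-activation control and buffer alone as activation control. Cells lysed in PBS with 1 mM DTNB and 1% Triton X-100. Non-reduced, unboiled lysates run on 7.5% SDS-PAGE. Blots probed with M24 (70-kDa latent form, 120-kDa matriptase-HAI-1 complex) or M69 (activated matriptase); triplicate.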

[2] = molecular target: T1, Suppressor of tumorigenicity 14 protein (Homo sapiens); test: Inhibition of acid-induced matriptase activation in human 184A1N4 cell homogenate using mAb M69 after 30 mins by Western blot analysis
How it was run: (§2)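 Insoluble fraction of 184 A1N4 cell homogenates (made in PBS, collected by centrifugation) preincubated with compound in 150 mM sodium phosphate pH 6.0 for 30 min at 4 °C. Activation then induced for 20 min at room temperature. Non-reduced, unboiled samples run on 7.5% SDS-PAGE. Immunoblot probed with mAb M24 (total matriptase) or M69 (activated matriptase); chemiluminescent detection; triplicate.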

[3] = molecular target: T2, Suppressor of tumorigenicity 14 protein (Homo sapiens, UniProt Q9Y5Y6); test: Inhibition of acid-induced matriptase activation in human 184A1N4 cells using mAb M69 by cell-based ELISA like assay
T2 sequence (Q9Y5Y6 whole entry): T1 sequence (whole entry)
How it was run: (§3)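 184 A1N4 cells seeded at 8×10^4 cells/well 24 h ahead. Compound in pH 6.0 sodium phosphate buffer, 30 min at 4 °C, then 20 min at room temperature. Cells fixed in 4% formaldehyde with 0.1% Triton for 20 min. Activated matriptase detected with mAb M69, HRP anti-mouse IgG and TMB; A450. […] Screening used 5 μM final per compound in 1% DMSO.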

[4] = molecular target: T1, Suppressor of tumorigenicity 14 protein (Homo sapiens); test: Inhibition of acid-induced matriptase activation in human 184A1N4 cells using mAb M69 at 5 uM by cell-based ELISA like assay; how it was run: as §3
[5] = molecular target: T1, Suppressor of tumorigenicity 14 protein (Homo sapiens); test: Inhibition of acid-induced matriptase activation in human 184A1N4 cell homogenate using mAb M24 after 30 mins by Western blot analysis; how it was run: as §2
[6] = molecular target: T1, Suppressor of tumorigenicity 14 protein (Homo sapiens); test: Inhibition of acid-induced matriptase activation in human 184A1N4 cells assessed as decrease in 120 kDa enzyme-HAI-1 complex using mAb M69 after 30 mins by Western blotting; format: cell-based; how it was run: as §1
[7] = molecular target: T1, Suppressor of tumorigenicity 14 protein (Homo sapiens); test: Inhibition of acid-induced matriptase activation in human 184A1N4 cells using mAb M24 after 20 mins by Western blotting; format: cell-based; how it was run: as §1
[8] = molecular target: T1, Suppressor of tumorigenicity 14 protein (Homo sapiens); test: Inhibition of acid-induced matriptase activation in human 184A1N4 cells using mAb M69 after 20 mins by Western blotting; format: cell-based; how it was run: as §1
[9] = molecular target: T1, Suppressor of tumorigenicity 14 protein (Homo sapiens); test: Inhibition of acid-induced matriptase activation in human 184A1N4 cells using mAb M69 after 20 mins by cell-based ELISA-like assay; how it was run: as §3
[10] = molecular target: T1, Suppressor of tumorigenicity 14 protein (Homo sapiens); test: Inhibition of acid-induced matriptase activation in human 184A1N4 cells assessed as decrease in 120 kDa enzyme-HAI-1 complex using mAb M24 after 30 mins by Western blotting relative to untreated control; format: cell-based; how it was run: as §1
[11] = molecular target: T1, Suppressor of tumorigenicity 14 protein (Homo sapiens); test: Inhibition of acid-induced matriptase-mediated prostasin activation in human HaCaT cells assessed as decrease in prostatin-HAI-1 complex after 30 mins by Western blot analysis; format: cell-based
How it was run: (§4)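 HaCaT keratinocytes (DMEM, 10% FBS) incubated with compound in phosphate buffer pH 6.0 for 30 min at 4 °C, then 20 min at room temperature. Controls were PBS (no activation) and buffer alone. Lysates run non-reduced on 7.5% SDS-PAGE. Immunoblots probed with M24 (total matriptase), M69 (activated matriptase) and a polyclonal anti-prostasin antibody detecting the prostasin-HAI-1 complex.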

[12] = molecular target: T1, Suppressor of tumorigenicity 14 protein (Homo sapiens); test: Inhibition of acid-induced matriptase activation in human 184A1N4 cells assessed as increase in 70 kDa latent matriptase using mAb M24 after 30 mins by Western blotting; format: cell-based; how it was run: as §1
[13] = molecular target: T1, Suppressor of tumorigenicity 14 protein (Homo sapiens); test: Inhibition of acid-induced matriptase activation in human 184A1N4 cells assessed as increase in 70 kDa latent matriptase using mAb M24 at 5 uM after 30 mins by Western blotting; format: cell-based; how it was run: as §1
[14] = molecular target: T1, Suppressor of tumorigenicity 14 protein (Homo sapiens); test: Inhibition of acid-induced matriptase activation in human 184A1N4 cells assessed as decrease in 120 kDa enzyme-HAI-1 complex using mAb M24 at 5 uM after 30 mins by Western blotting relative to untreated control; format: cell-based; how it was run: as §1
[15] = molecular target: T1, Suppressor of tumorigenicity 14 protein (Homo sapiens); test: Inhibition of acid-induced matriptase activation in human HaCaT cells using mAb M24 after 30 mins by Western blot analysis; format: cell-based; how it was run: as §4
[16] = molecular target: T1, Suppressor of tumorigenicity 14 protein (Homo sapiens); test: Inhibition of acid-induced matriptase activation in human HaCaT cells using mAb M69 after 30 mins by Western blot analysis; format: cell-based; how it was run: as §4

Row | inhibition [2] | IC50 [3] [µM] | inhibition [5] | inhibition [6] | Structure (SMILES) | also measured
1 | Dose-dependent effect | 9.8 | Dose-dependent effect | – | O=C(C1=C(O)C(=O)N(c2nccs2)C1c1cccs1)c1cccs1 (stereo unspecified) | inhibition [1]: Active; inhibition [4]: Active
2 | Dose-dependent effect | 21.8 | Dose-dependent effect | – | Cc1nc(N2C(=O)C(O)=C(C(=O)c3ccccc3)C2c2cccs2)sc1C (stereo unspecified) | –
3 | Dose-dependent effect | 7 | Dose-dependent effect | Active | Cc1nc(N2C(=O)C(O)=C(C(=O)c3cccs3)C2c2ccccc2)sc1C (stereo unspecified) | –
4 | – | – | – | – | [Cl-].[Na+] | inhibition [7]: Dose-dependent effect; inhibition [8]: Dose-dependent effect; inhibition [9]: Dose-dependent effect
5 | Dose-dependent effect | 2.6 | Dose-dependent effect | Active | Cc1nc(N2C(=O)C(O)=C(C(=O)c3cccs3)C2c2cccs2)sc1C (stereo unspecified) | inhibition [10]: Dose-dependent effect; inhibition [11]: Dose-dependent effect; inhibition [12]: Dose-dependent effect; inhibition [13]: Active; inhibition [14]: Active; inhibition [15]: Dose-dependent effect; inhibition [16]: Dose-dependent effect
